# Measurements as given in PMC11550832 (Nature Communications, 2024).
# Key:
# [1] = molecular target: PD-L1 on 4T1 cells (Mus musculus, UniProt Q9EP73); assay: Surface PD-L1 level after treatment; type: cell-based; conditions: 4T1, nanoparticles 50 μM or antibody 68 nM, 4 h, flow cytometry
# How it was run: (§1)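 Cells were washed and moved to medium without FBS or penicillin/streptomycin. They were treated 4 h at 37 °C, 5% CO₂ with nanoparticles (50 μM) or anti-PD-L1 antibody (68 nM). Surface PD-L1 was stained 15 min at 4 °C with BV421 antibody (1:200), anti-human for SKBR-3 and anti-mouse for 4T1. Cells were PBS-washed three times and analysed by flow cytometry.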
# [2] = test system: LLC cells; assay: Cytotoxicity, CCK-8; type: cell-based, mouse; conditions: CCK-8, 24 h, 1-200 μM, TPM1 finding at 100 μM or 200 μM
# How it was run: (§2)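 Cells at 8 × 10³ per well were exposed to 1, 10, 50, 100 and 200 μM nanoparticles in DMEM, RPMI-1640 or McCoy's 5A complete medium for 24 h. CCK-8 was added for a further 2 h and OD450 read. Viability (%) = [(treated − blank)/(control − blank)] × 100.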
# [3] = test system: 4T1 cells co-cultured with activated CD8+ T cells; assay: Killing effect of activated CD8+ T cells on treated 4T1 cells; type: cell-based, mouse; conditions: co-culture of 4T1 and activated CD8+ T cells
# How it was run: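 Splenic mouse CD8⁺ T cells were expanded with IL-2 and activated with anti-CD3/CD28 beads. 4T1 cells were pretreated 4 h with test compound or anti-PD-L1 antibody (68 nM), washed, then co-cultured with T cells (1:10) for 24 h. T cells alone on 4T1 served as control. Read-outs: CCK-8 viability (6 × 10³ cells/well) or calcein-AM staining, 20 min (2 × 10⁴ cells/well).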
# [4] = test system: 4T1 cells; assay: Intracellular distribution of internalized TPM2 and TPM3; type: cell-based, mouse; conditions: 50 μM, 4, 24 and 48 h, LysoTracker, CLSM
# [5] = molecular target: T1, human PD-L1 recombinant protein (Homo sapiens, UniProt Q9NZQ7); assay: CD and FTIR spectroscopy of β-sheet formation; type: biochemical; conditions: human PD-L1, 24 h, 50 μM, ratio 1000:1
# How it was run: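 Nanoparticles were incubated with or without recombinant human PD-L1. β-sheet formation was then detected by CD spectroscopy, with FTIR alongside.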
# [6] = molecular target: PD-L1 on the membrane of SKBR-3 cells (Homo sapiens, UniProt Q9NZQ7); assay: Co-location of nanoparticles and PD-L1 on cell membrane; type: cell-based; conditions: SKBR-3, 4 h, FITC immunofluorescence
# How it was run: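 PD-L1 on cells was immunostained with a FITC-labelled goat anti-mouse secondary (1:1000, 1 h, room temperature) after PBS washes. Nuclei were stained with DAPI and cells imaged by confocal microscopy. Co-localization with the nanoparticle signal was quantified computationally.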
# [7] = test system: SKBR-3 cells; assay: Cellular distribution of peptide nanoparticles; type: cell-based, human; conditions: SKBR-3, 50 μM, 4 h
# [8] = molecular target: PD-L1 on SKBR-3 cells (Homo sapiens, UniProt Q9NZQ7); assay: Surface PD-L1 level after treatment; type: cell-based; conditions: SKBR-3, nanoparticles 50 μM or antibody 68 nM, 4 h, flow cytometry
# How it was run: as §1
# [9] = test system: mice bearing 4T1 breast cancer; assay: In vivo inflammatory effect, serum TNF, IL-6, IL-1β ELISA; set-up: species or system mouse; conditions: 21 days after a single dose, 4T1 tumour mice, n = 5
# How it was run: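 Serum was taken from 4T1 tumour-bearing mice (n = 5 per group) 21 days after a single dose. Arms: PBS 200 μL i.v., nanoparticles 13 mg/kg via tail vein, anti-PD-L1 antibody 5 mg/kg. TNF, IL-6 and IL-1β were measured by ELISA.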
# [10] = test system: 4T1 cells; assay: Cellular distribution of peptide nanoparticles; type: cell-based, mouse; conditions: 4T1, 50 μM, 4 h
# [11] = Zeta potential by DLS; type: physicochemical; conditions: 200 μM, mean n = 3
# [12] = TEM morphology of nanoparticles; type: physicochemical; conditions: 50 μM, uranyl acetate stain
# How it was run: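 A 50 μM nanoparticle solution was dried on holey-carbon copper grids and stained with 2% uranyl acetate for 3 min. Grids were imaged by TEM at 120 kV.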
# [13] = Particle size by DLS; type: physicochemical; conditions: aqueous solution, 200 μM
# [14] = test system: mice bearing 4T1 tumour; assay: Bio-distribution, ex vivo fluorescence imaging; type: in vivo, mouse; conditions: single i.v. 13 mg/kg, 4T1 tumour mice, post-injection
# How it was run: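 Female Balb/c mice (6–8 weeks) carrying subcutaneous 4T1 tumours (1 × 10⁶ cells, right flank) got a single tail-vein dose of 13 mg/kg nanoparticle. n = 3 per group per time point. Tumour, heart, liver, spleen, lung, kidney, intestine and muscle were harvested at 2, 4, 6, 8, 10, 24, 48, 72 and 168 h post-injection and imaged ex vivo by fluorescence.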
# [15] = molecular target: T1, human PD-L1 recombinant protein; assay: PD-L1-induced fibrillar transformation in aqueous solution; type: biochemical; conditions: 24 h incubation
# How it was run: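 Recombinant human PD-L1 was added to 50 μM nanoparticle solution at molar ratios of 1:100, 1:500, 1:1000, 1:2000 and 1:5000. Mixtures were incubated 0.5 h, 4 h and 24 h, then prepared for TEM to view morphology change.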
# [16] = test system: HFF cells; assay: Cytotoxicity, CCK-8; type: cell-based, human; conditions: CCK-8, 24 h, 1, 10, 50, 100 and 200 μM, n = 5
# How it was run: as §2
# [17] = test system: SKBR-3 cells; assay: Cytotoxicity, CCK-8; type: cell-based, human; conditions: SKBR-3, CCK-8, 24 h, 1-200 μM; TPM1 finding at 100 μM or 200 μM
# How it was run: as §2
# [18] = test system: 4T1 cells; assay: Cytotoxicity, CCK-8; type: cell-based, mouse; conditions: 4T1, CCK-8, 24 h, 1-200 μM; TPM1 finding at 100 μM or 200 μM
# How it was run: as §2
# [19] = Critical aggregation concentration; type: physicochemical; conditions: pyrene probe, I1 (373 nm)/I3 (384 nm), 0.01-50 μM, 37 °C for 2 h, fluorescence
# How it was run: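 Pyrene fluorescence was excited at 335 nm and emission recorded. The I1 (373 nm)/I3 (384 nm) intensity ratio was used to derive the critical aggregation concentration.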
# [20] = test system: PD-L1 in SKBR-3 cells; assay: Upregulation of PD-L1 induced by IFN-γ; type: cell-based, human; conditions: SKBR-3, 100 ng/mL, 24 h
# How it was run: (§3)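 Recombinant human IFN-γ (100 ng/mL) added to complete medium of SKBR-3 cells for 24 h. Western blot: cells PBS-washed three times, lysed on ice in RIPA buffer with 1% protease inhibitor, spun 13523 × g, 3 min, 4 °C; band density quantified. Flow cytometry: PBS-washed cells stained with BV421-labelled human anti-PD-L1 (1:200), 15 min, 4 °C, washed thrice.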
# [21] = test system: PD-L1 in 4T1 cells; assay: Upregulation of PD-L1 induced by IFN-γ; type: cell-based, mouse; conditions: 4T1, 100 ng/mL, 24 h
# How it was run: as §3, with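 “4T1 cells received mouse” for “Recombinant human”, “in” for “added to”, “medium” for “medium of SKBR-3 cells”, “mouse” for “human”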
# T1 sequence (Q9NZQ7 19-239 limits assumed): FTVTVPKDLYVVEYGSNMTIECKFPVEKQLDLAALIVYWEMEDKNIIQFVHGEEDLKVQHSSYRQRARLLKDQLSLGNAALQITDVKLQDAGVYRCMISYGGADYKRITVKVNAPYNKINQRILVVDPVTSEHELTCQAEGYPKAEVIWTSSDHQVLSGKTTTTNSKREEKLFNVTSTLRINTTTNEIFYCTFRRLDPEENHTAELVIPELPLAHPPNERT
# PD-L1 on 4T1 cells, sequence (Q9EP73 19-290): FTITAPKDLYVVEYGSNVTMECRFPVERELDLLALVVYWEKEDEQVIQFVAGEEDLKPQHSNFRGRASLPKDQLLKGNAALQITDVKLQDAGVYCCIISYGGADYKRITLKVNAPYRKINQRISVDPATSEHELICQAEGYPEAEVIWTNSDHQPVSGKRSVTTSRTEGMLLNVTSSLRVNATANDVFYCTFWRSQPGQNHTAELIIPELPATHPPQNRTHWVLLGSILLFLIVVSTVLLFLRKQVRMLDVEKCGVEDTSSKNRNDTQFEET
# PD-L1 on the membrane of SKBR-3 cells, sequence (Q9NZQ7 19-290): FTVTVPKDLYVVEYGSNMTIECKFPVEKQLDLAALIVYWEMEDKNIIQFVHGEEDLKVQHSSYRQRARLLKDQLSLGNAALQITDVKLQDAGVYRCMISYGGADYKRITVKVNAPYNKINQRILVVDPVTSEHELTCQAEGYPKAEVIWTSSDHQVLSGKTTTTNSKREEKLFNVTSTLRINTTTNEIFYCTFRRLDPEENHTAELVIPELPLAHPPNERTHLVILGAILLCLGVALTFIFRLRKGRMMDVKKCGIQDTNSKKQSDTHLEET
# PD-L1 on SKBR-3 cells, sequence (Q9NZQ7 19-290): as above
molecule,measurement,setting,value
Ac-K(Ce6)-GGAAK-SGQYASYHCWCWRDPGRSGGSK [TPM2],change in PD-L1 expression levels before and after incubation,[1],no significant changes
same,cytotoxicity,[2],No cytotoxicity
same,effect on T cell activity,[3],no effect
same,fate of internalized nanoparticles,[4],predominately degraded in lysosomes
same,CD signals after incubation with PD-L1 protein,[5],No such change
same,co-localization with PD-L1 on cell membrane,[6],No apparent co-localization
same,location of Ce6 red fluorescence signals (CLSM),[7],inside cells rather than on the cell membranes
same,change in PD-L1 expression levels before and after incubation,[8],no significant changes
same,"serum TNF, IL-6 and IL-1β versus PBS and other groups",[9],no significant difference
same,location of Ce6 red fluorescence signals (CLSM),[10],inside cells rather than on the cell membranes
same,zeta potential of initial nanoparticles,[11],+19.6 mV
same,morphology of nanoparticles (TEM),[12],spherical structure
same,diameter of nanoparticles (DLS),[13],~ 19 nm
same,time of peak fluorescence intensity in the tumour,[14]; ex vivo imaging,24 h
same,fluorescent signals in the tumour remained until,[14],48 h
same,morphology after incubation with PD-L1 proteins (TEM),[15],no noticeable change in morphology
same,cytotoxicity,[16],no apparent cytotoxicity
same,cytotoxicity,[17],No cytotoxicity
same,cytotoxicity,[18],No cytotoxicity
same,critical aggregation concentration (CAC),[19],9.8 µM
"IFN-γ: human or mouse IFN-γ (PeproTech), 100 ng/mL, used to upregulate PD-L1 expression (protein, UniProt P01579 24-161, looked up) Interferon gamma: QDPYVKEAENLKKYFNAGHSDVADNGTLFLGILKNWKEESDRKIMQSQIVSFYFKLFKNFKDDQSIQKSVETIKEDMNVKFFNSNKKKRDDFEKLTNYSVTDLNVQRKAIHELIQVMAELSPAAKTGKRKRSQMLFRG",PD-L1 expression after IFN-γ treatment,[20],increased PD-L1 expression
same,PD-L1 expression after IFN-γ treatment,[21],increased PD-L1 expression
